# Data from ChEMBL document CHEMBL1133088 (J Med Chem, 2000).
# Key:
# [1] = Half life of compound in PBS suspension; format: ADME
# How it was run: (§1)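 Lactone-ring hydrolysis of 1 uM drug at 37 °C and pH 7.4, incubated in PBS, in PBS containing physiologically relevant HSA or albumin-free red blood cells, or in whole human blood. Isocratic acetonitrile/2% triethylamine acetate (pH 5.5) at 1 mL/min; lactone eluted near 7.0 min, carboxylate near 2.0 min.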
# [2] = Half life in human blood.; format: ADME, organism-based; conditions: whole blood; how it was run: as §1
# [3] = Equilibrium association constant interacting with unilamellar vesicles of negatively charged DMPG in PBS buffer at pH of 7.4 and 37 degrees celsius.; format: ADME; conditions: pH 7.4
# How it was run: (§2)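 Fluorescence anisotropy titration of 1 uM total drug with small unilamellar vesicles (DMPC or DMPG) in PBS, pH 7.4, 37 °C. SUVs were sonicated from 10 mg/mL lipid stocks and annealed 30 min at 37 °C; DMPG pH was readjusted to 7.4. Readings were taken about 0.5–1 min after mixing. K came from least-squares slopes of double-reciprocal plots (1/bound fraction vs 1/[lipid]).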
# [4] = % lactone at different intervals of time in PBS with HSA suspension; format: ADME; conditions: human, buffer; how it was run: as §1
# [5] = Equilibrium association constant interacting with unilamellar vesicles of electroneutral in PBS buffer at pH 7.4; format: ADME; how it was run: as §2
# [6] = Half life of compound in PBS with HSA suspension; format: ADME; conditions: human, HSA (human serum albumin) in PBS; how it was run: as §1
# [7] = % lactone at different intervals of time in PBS with RBC suspension; format: ADME; conditions: erythrocytes; how it was run: as §1
# [8] = Half life for of compound in PBS with RBC suspension; format: ADME; conditions: RBC (red blood cell) suspension in PBS; how it was run: as §1
# [9] = species: Homo sapiens; experiment: % lactone at different intervals of time in human blood.; format: ADME, organism-based; how it was run: as §1
# [10] = % lactone at different intervals of time in PBS suspension; format: ADME; conditions: buffer; how it was run: as §1
# [11] = tested on: U-87 MG; experiment: Inhibition of tumor growth at day 28 postimplantation after administration of 10 mg/kg/day in nude mouse U87 glioma subcutaneous model system; format: functional, U-87MG ATCC; conditions: sc, 672 h
# [12] = Inhibition against MDA-MB-435 S human breast cancer cells in the absence of albumin; format: functional, cell-based
# How it was run: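 Read-out was sulforhodamine B, which stains protein in cells and cell fragments still attached to the dish bottom, including dying or dead attached cells. IC50 was derived from the cell survival profiles.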
# [13] = tested on: Tumor Cell line; experiment: Mean GI50 against variety of human tumor cell lines; format: functional
# How it was run: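 NCI tumour cell panel: 5000–40 000 cells/well preincubated 24 h at 37 °C, then exposed 48 h (5% CO2) to five 10-fold dilutions from DMSO stocks. Highest well concentration in routine testing was 10^-4 M. Growth was read by sulforhodamine B protein staining.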
# [14] = tested on: U-87 MG; experiment: Inhibition of tumor growth at day 28 postimplantation after administration of 3 mg/kg/day in nude mouse U87 glioma subcutaneous model system; format: functional, U-87MG ATCC; conditions: sc, 672 h
# [15] = tested on: MDA-MB-435; experiment: Inhibition against MDA-MB-435 human breast cancer cells in the presence of 1 mg/mL HSA
# [16] = tested on: MDA-MB-435; experiment: Inhibition against MDA-MB-435 human breast cancer cells in the absence of HSA; format: functional, cell-based
# How it was run: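 MDA-MB-435 S human breast cancer cells exposed to drug with or without added HSA. Viability was read after a 3-day growth assay by sulforhodamine B staining of protein remaining attached to the dish.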
IC50 [12] [nM],half-life ([8]; human) [min],SMILES,half-life [1] [min],half-life [2] [min],KDMPG [3] [M⁻¹],Lactone [4] [%],KDMPC [5] [M⁻¹],half-life [6] [min],Lactone [7] [%],half-life [8] [min],Lactone [9] [%],Lactone [10] [%],inhibition in vivo at 10 mg/kg/day [11] [%],GI50 [13] [nM],inhibition in vivo at 3 mg/kg/day [14] [%],IC50 [15] [nM],IC50 [16] [nM]
,,CC[C@@]1(O)C(=O)OCc2c1cc1n(c2=O)Cc2c-1nc1ccccc1c2[Si](C)(C)CCCCl,23.3,85.6,2500,2.7,2800,16,43.4,59.7,2.2,12,,,,,
,,CC[C@@]1(O)C(=O)OCc2c1cc1n(c2=O)Cc2c-1nc1ccc(O)cc1c2[Si](C)(C)CCCCl,29.5,65.3,1200,17.2,2200,48,50.2,67.7,17.8,11.3,,,,,
,,CC[C@@]1(O)C(=O)OCc2c1cc1n(c2=O)Cc2c-1nc1ccccc1c2[Si](C)(C)C(C)(C)C,27.9,71,16000,0.1,15500,46.3,59.4,79.4,1,12.2,,,,,
,,CCc1c2c(nc3ccc(O)cc13)-c1cc3c(c(=O)n1C2)COC(=O)[C@]3(O)CC [7-ETHYL-10-HYDROXYCAMPTOTHECIN],20.9,32,160,,260,36.1,37.5,24.4,19.5,15.3,,,,,
14,51.4,CC[C@@]1(O)C(=O)OCc2c1cc1n(c2=O)Cc2c-1nc1ccc(O)cc1c2[Si](C)(C)C(C)(C)C [AR-67],31.8,,2800,10.5,2500,119,41.4,,30.5,10.2,73,21,61,,
,,CC[C@@]1(O)C(=O)OCc2c1cc1n(c2=O)Cc2cc3ccccc3nc2-1 [CAMPTOTHECIN],,,100,< 0.5,100,11.9,34.6,30.8,5.3,17,,44,,375,15
,,CC[C@@]1(O)C(=O)OCc2c1cc1n(c2=O)Cc2cc3cc(O)ccc3nc2-1 [HYDROXYCAMPTOTHECIN],,,,,,,,,,,,36,,,
,,CC[C@@]1(O)C(=O)OCc2c1cc1n(c2=O)Cc2cc3c(CN(C)C)c(O)ccc3nc2-1 [TOPOTECAN],,,50,,10,,,,,,,,,,
